Results of several laboratories.
Protocols differ between the studies behind these lines. pIC50: −log10 of the molar value.
HDAC5: Histone deacetylase 5 (HDAC5, Homo sapiens, UniProt Q9UQL6)
PDE1C: Dual specificity calcium/calmodulin-dependent 3',5'-cyclic nucleotide phosphodiesterase 1C (PDE1C, Homo sapiens, UniProt Q14123)
A disintegrin and metalloproteinase with thrombospondin motifs 7: A disintegrin and metalloproteinase with thrombospondin motifs 7 (Homo sapiens, UniProt Q9UKP4)
F11: Coagulation factor XI (F11, Homo sapiens, UniProt P03951)

| target | test | setting | pIC50 | SMILES |
| --- | --- | --- | --- | --- |
| HDAC5 | enzyme activity, inhibitor, fluorescence | – | 5.09 | O=C(NO)c1cncc(OS(=O)(=O)Oc2ccc3ccccc3c2)c1 |
| PDE1C | enzyme activity, inhibitor, radiometric | – | 6.83 | CCOc1ccccc1/C=C1\OC(=O)c2c1cc(C)[nH]c2=O |
| A disintegrin and metalloproteinase with thrombospondin motifs 7 | enzyme activity, inhibitor, FRET | – | 8.02 | Cn1nccc1[C@]1(CNC(=O)c2ccc(C(F)(F)F)c(F)c2-c2ccc(C(F)(F)F)cc2)NC(=O)NC1=O |
| F11 | enzyme activity, inhibitor, absorbance | pH 7.4 | < 4.30 | O=c1oc(-c2ccco2)nc2ccccc12 |
| A disintegrin and metalloproteinase with thrombospondin motifs 7 | enzyme activity, inhibitor, FRET | – | 7.92 | Cn1nccc1[C@]1(CNC(=O)c2ccccc2-c2ccc(C(F)(F)F)cc2)NC(=O)NC1=O |
| YTH domain-containing family protein 2 (YTHDF2, Homo sapiens, UniProt Q9Y5A9) | ligand displacement, FP | – | 5.22 | O=C(/C=C/c1ccc(O)c2oc(-c3ccc(O)c(O)c3)cc12)O[C@H](Cc1ccc(O)c(O)c1)C(=O)O |
| A disintegrin and metalloproteinase with thrombospondin motifs 7 | enzyme activity, inhibitor, FRET | – | 8.49 | Cn1nccc1[C@]1(CNC(=O)c2ccc(Cl)c(F)c2-c2ccc(C(F)(F)F)cc2)NC(=O)NC1=O |
| HDAC5 | enzyme activity, inhibitor | – | < 5.00 | COc1ccc(C[C@H]2COC(=O)[C@@H]2Cc2ccc(OCC(=O)Nc3ccc(C(=O)Nc4ccccc4N)cc3)c(OC)c2)cc1OC |
| Sodium-dependent dopamine transporter (SLC6A3, Homo sapiens, UniProt Q01959, F155Y) | transporter uptake, inhibitor | – | 4.74 | CCCC(=O)NCCCN1CCc2c([nH]c3ccc(Cl)cc23)C1 |
| PDE1C | enzyme activity, inhibitor, radiometric | – | 7.51 | Cc1cc2c(c(=O)[nH]1)C(=O)O/C2=C\c1cc(F)ccc1OCCN1CCOCC1 |
| A disintegrin and metalloproteinase with thrombospondin motifs 7 | enzyme activity, inhibitor, FRET | – | 7.59 | O=C1NC(=O)[C@](CNC(=O)c2cnn(-c3ccc(F)cc3)n2)(C2CC2)N1 |
| PDE1C | enzyme activity, inhibitor, radiometric | – | 6.15 | Cc1cc2c(c(=O)[nH]1)C(=O)O/C2=C\c1ccc(F)cc1OC(C)C |
| F11 | enzyme activity, inhibitor, absorbance | pH 7.4 | < 4.30 | O=c1oc(-c2cccnc2)nc2ccccc12 |
| PDE1C | enzyme activity, inhibitor, radiometric | – | 6.72 | Cc1cc2c(c(=O)[nH]1)C(=O)O/C2=C\c1ccccc1OCC1CC1 |
| HDAC5 | enzyme activity, inhibitor, fluorescence | – | 5.45 | O=C(NO)c1cncc(OS(=O)(=O)Oc2ccc(-n3ccnc3)cc2)c1 |
